A selection: hits, their analogues and other compounds. The true share with any hit is near 1.9%.
SR-BI HDL uptake: inhibitors of mouse SR-BI mediated HDL lipid uptake; ldlA[mSR-BI] CHO cells, DiI-HDL uptake fluorescence, 3 h; inhibition, % at 12.5 µM; 320,000 tested, 0.96% active; Q61009;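 active means mean replicate inhibition of at least 70% and a set share of replicates each scoring 70 or more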;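 further: 0% = median of neutral control wells and 100% = median of positive control wells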
Target sequence (Q61009 whole entry, looked up): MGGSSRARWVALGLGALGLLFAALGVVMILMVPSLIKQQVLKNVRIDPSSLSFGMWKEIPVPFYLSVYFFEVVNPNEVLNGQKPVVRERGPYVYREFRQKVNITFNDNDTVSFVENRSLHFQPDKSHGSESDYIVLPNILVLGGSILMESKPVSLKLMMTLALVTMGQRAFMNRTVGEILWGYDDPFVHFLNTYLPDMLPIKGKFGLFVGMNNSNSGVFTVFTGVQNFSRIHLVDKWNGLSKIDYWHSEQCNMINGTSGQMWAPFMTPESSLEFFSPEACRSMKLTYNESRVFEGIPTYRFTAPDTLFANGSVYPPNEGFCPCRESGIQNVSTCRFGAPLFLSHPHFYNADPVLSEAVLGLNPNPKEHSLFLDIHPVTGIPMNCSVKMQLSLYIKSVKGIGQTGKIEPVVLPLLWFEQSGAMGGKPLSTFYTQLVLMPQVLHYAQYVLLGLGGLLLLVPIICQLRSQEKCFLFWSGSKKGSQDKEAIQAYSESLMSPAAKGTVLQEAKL
Rin1 Abl inh: human Rin1-Abl interaction inhibition | P00519+Q13671 | TR-FRET Rin1/Abl binding, biochemical | inhibition, % at 7.35 µM | 360,000 tested, 0.4% active; in the data active means inhibition above about 5%, passing the limit was not always enough
SR-BI DiI-HDL act: enhances SR-BI lipid uptake from DiI-HDL. CHO ldlA[mSR-BI] cells, DiI-HDL uptake fluorescence, 3 h; 100 = double the neutral-control signal. activation, % at 12.5 µM. 320,000 tested, 0.096% active. AID 504775;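 active means mean replicate activation of at least 60% and every replicate at or above 60%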;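 further: 0% = median plate neutral-control signal and 100% = twice that signal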
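Test system: SR-BI-overexpressing, LDLR-lacking CHO cells; Medium: Ham's F12 with 0.5% BSA, HEPES 25 mM, pH 7.4; Schedule: 3 h, 37 °C; Technique: bottom-read fluorescence, 550/595 nm.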
GRK2 aptamer HTS: inhibitors of human GRK2 displacing RNA aptamer; P25098; bead flow cytometry, FAM-aptamer displacement from GRK2; inhibition of aptamer binding, % at 10 µM; 330,000 tested, 0.59% active;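 active means inhibition of aptamer binding above 40%, roughly 3 SD of noise, on plates passing a quality check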;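 further: median bead fluorescence of bound FAM aptamer so fluorescent compounds give negative values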
The depositor's hits bear a star; i = inactive; x = not tested or not shown; ! = a repeat was not active.

SMILES	SR-BI HDL uptake	Rin1 Abl inh	SR-BI DiI-HDL act	GRK2 aptamer HTS
COc1cc(C(=O)NCCC(C)C)ccc1OCc1ccc(Cl)cc1Cl	82*	0	-82	2
CC(=O)Nc1ccc(NC(=O)c2cc(=O)c3cc(C)c(C)cc3o2)cc1	72*	-1	-72	0
Cc1cc(-c2cccnc2)c(C#N)c(SCc2cccc(F)c2)n1	26	1	-26	0
COCCn1nnnc1C(c1cccs1)N1CCN(c2ccccc2)CC1 (centres undefined)	83*	-2	-83	3
CCOC(=O)CSc1nc(N2CCOCC2)c2c(c1C#N)CC(C)(C)OC2	-416	2	416*	3
Cc1ccccc1N=C/C=C1/C=C(c2ccccc2)OC(C)(C)O1	1	4	-1	0
CC(C)CNc1ncnc2c1ncn2[C@H]1CN(Cc2ccc(F)cc2)C[C@@H](CO)O1	x	2	x	x
Nc1nc(-c2ccccc2)c(N=Nc2ccc(Cl)cc2)s1	86*	-2	-86	2
O=C(Nc1ccc(Cl)c(S(=O)(=O)N2CCOCC2)c1)c1ccc2c(c1)OCCO2	72*	1	-72	5
O=S1OCCN1c1ccccc1 (centres undefined)	-18	1	18	2
COc1ccc(-c2nn(-c3ccccc3)cc2/C=N/NC(=O)c2ccc(Br)o2)cc1	82*	-2	-82	2
COc1ccc(Cl)cc1-c1cc(C(=O)Nc2ccc(Br)cc2)[nH]n1	x	-1	x	x
O=C(c1ccc(Cl)c(S(=O)(=O)N2CCc3ccccc32)c1)N1CCN(c2ccccc2O)CC1	47	0	-47	0
CCn1c(N2CCN(C(=S)NCC(C)C)CC2)nc2ccccc21	12	1	-12	4
CCCCc1c(O)nc(SCC(=O)c2ccccc2)[nH]c1=O	-71	5	71*	1
CC(C)N=c1scc(-c2ccco2)n1/N=C/c1ccc(O)c(O)c1	54	2	-54	3
COc1ccc(NC(=O)c2ccc(Cl)nc2)cc1S(=O)(=O)N1CCCCC1	75*	-2	-75	4
CC(C)OCCCN1CC(=O)N2C(c3cccc([N+](=O)[O-])c3)c3[nH]c4ccccc4c3C[C@H]2C1=O (some centres undefined)	81*	3	-81	1
CN(C)CCCNC(=O)/C=C/c1ccc2c(c1)OCO2	-70	-1	70*	0
CCOc1ccccc1NC(=O)C(=O)N/N=C/c1cc(Br)ccc1O	126*	4	-126	2
CC(C)C1Oc2ccccc2N(CC(=O)N(Cc2ccccn2)C2CC2)C1=O (centres undefined)	-369	-1	369*	0
COc1ccc(-c2csc(C3=C(O)CN(Cc4ccc(Cl)cc4)C3=N)n2)cc1OC	87*	-4	-87	0
COC(=O)c1ccc(Oc2ccc3nnc(C)n3n2)cc1	-17	1	17	0
Cn1c(=O)c2c(nc3sccn32)n(C)c1=O	-69	-5	69*	0
CCOC(=O)c1c(Nc2ccc(Cl)cc2)sc(/C=C2\C=Nc3ccccc32)c1O	91*	0	-91	2
SMILES	SR-BI HDL uptake	Rin1 Abl inh	SR-BI DiI-HDL act	GRK2 aptamer HTS
CC1(C)C(=O)OC(c2cccn2-c2ccc([N+](=O)[O-])cc2)C2(CCCCC2)C1=O (centres undefined)	10	-2	-10	3
Clc1ccc(CNc2cnccn2)cc1	-3	-2	3	2
C[C@@]12C(=O)N(c3cccc(F)c3)C(=O)N1[C@@H]1c3ccccc3OC[C@@H]1[C@H]2c1ccccc1	-17	2	17	4
CN(C)S(=O)(=O)c1ccc(Cl)c(C(=O)OCC(=O)NC(=O)c2cccn2C)c1	72*	-4	-72	4
CC1=CN(S(=O)(=O)c2ccc(C)cc2)C[C@@H]2[C@H]3CC[C@H](C3)[C@H]12	-22	-1	22	0
CC(=O)Nc1cccc(-n2nnc(SCC(N)=O)n2)c1	-12	-2	12	0
CC(=O)c1ccc(NC(=S)N2CCCC2)cc1	-21	-3	21	3
COc1ccc(Nc2cc(Cl)nc(N)n2)cc1	-67	-1	67*	0
C/C(=N\N1C(=O)c2ccccc2NC1c1ccccc1)c1ccccc1O (centres undefined)	85*	2	-85	2
Oc1ccccc1-c1cc(-c2ccc3c(c2)OCCO3)n[nH]1	78*	-1	-78	0
N#C/C(=C(/O)c1ccc(C(=O)c2ccccc2)cc1)c1nc2ccccc2[nH]1	-243	-3	243*	0
O=C(NNC1=C(C(=O)C(F)(F)F)CCC1)c1cccc(Cl)c1	80*	1	-80	0
COc1ccc2cc3c(N)nn(C(=O)c4ccc(Cl)c([N+](=O)[O-])c4)c3nc2c1	-7	2	7	57*
COC(=O)c1cc(NC(=O)c2cc(-c3ccc(OC)cc3)oc2C(F)(F)F)ccc1N1CCOCC1	86*	-4	-86	0
Cc1c(C(=O)Nc2ccc(F)cc2)oc2ccc(S(=O)(=O)N3CCCC3)cc12	19	1	-19	2
COc1ccc(/C=C2\Sc3ccc(C(=O)NCCCN4CCCC4)cc3N(C)C2=O)cc1OC	78*	-8	-78	0
Cc1cc(N/N=C/c2ccc(O)cc2O)nc(-c2ccccc2O)n1	114*	3	-114	3
COC(=O)Nc1ccc(S(=O)(=O)N2CCN(C)CC2)cc1	-44	-4	44	1
COc1cccc(CN2CCC2(C)C(=O)Nc2cnc3ccccc3c2)c1F (centres undefined)	x	-6	x	x
O=C(OCc1ccccc1)N1C=CCC[C@@H]1c1c(Cl)cccc1Br	x	1	x	x
O=C(N/N=C/c1sc(=O)n(-c2ccccc2)c1Cl)c1ccccc1	85*	0	-85	5
COC(=O)/C(=C\Nc1ccc(OC)cc1)NC(=O)c1ccc(Cl)cc1Cl	26	4	-26	0
Cc1ccc(N/N=C(\C#N)C(N)=S)c(C)c1	77*	-2	-77	0
CCOC(=O)C1=NN(C(C)=O)C2(CC(=O)N(c3cc(C)cc(C)c3)C2=O)C1 (centres undefined)	7	4	-7	100*
COc1cc(NC(=O)c2cc(C3CC3)on2)c(OC)cc1Cl	81*	0	-81	0
Cc1ccccc1C(=O)c1c[nH]c(C(=O)NCCc2ccccn2)c1	-9	-2	9	1
CCc1nc2c(OCc3ccccc3C(=O)OC)cccn2c1N(C)C(=O)c1cccc(OC)c1	x	4	x	x
CCOc1ccccc1NC(=O)c1csc(C)c1C	81*	-2	-81	28
O=C(N/N=C/c1ccccc1O)C(=O)Nc1ccccn1	88*	-5	-88	0
Cn1ccnc1C(OC(=O)c1ccc(Cl)cc1)C(F)(F)F (centres undefined)	1	4	-1	0

Screens as filed in PubChem BioAssay.
